Screening data as filed in PubChem BioAssay.
PP5 primary – inhibitors of human protein phosphatase 5 (PP5). P53041. purified PP5c, OMFP substrate fluorescence. inhibition, % at 6.7 µM. actives 0.18% (n = 320,000). AID 1987;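 active = inhibition above the campaign's mean inhibition across all tested compounds plus 3 SD, cut at about 9.5% in these data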
H9c2 protect – myocardial damage modulation in H9c2 cells | H9c2 cardiomyocytes, H2O2 injury protection, ATPLite, 2 h | protection from H2O2 cell death, % at 20 µM | actives 0.63% (n = 360,000);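 active = compounds giving at least 50% protection of heart cells from peroxide-induced death in the single-dose screen, raw or plate-pattern-corrected value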
T cruzi repl – T. cruzi replication inhibition; inhibition, % (concentration not given with the values); actives 1.4% (n = 300,000); T. cruzi beta-gal in NIH3T3, luminescence, 90 h;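 active = mean inhibition across valid replicates above about 55%, limit read from the data; inconclusive = mean below that limit but half or more replicates reach it; inactive = mean below it, under half of replicates reach it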;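 also: signal also drops with host cell toxicity which is not excluded here; higher percent means less beta-gal luminescence so fewer parasites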
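Read-out: Parasite load inhibition, % | Test system: Mouse NIH/3T3 fibroblasts infected with β-gal-expressing T. cruzi Tulahuen C4 | Amount: 5,000 cells/well | Medium: DMEM, 2% fetal bovine serum | Signal: GalScreen β-gal luminescence, detergent lysis, 60 min | Timing: 3 h attach, ≥90 h co-culture | Also added: Tulahuen C4 trypomastigotes, 5000/well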
GASC-1 inh – blocks human GASC-1 demethylase activity; Q9H3R0; inhibition, % at 2.35 µM; actives 0.069% (n = 330,000); AID 2099; GST-JMJD2C(1-420) H3K9me3 demethylation, DELFIA europium;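 active = more than half of a compound's replicate wells show inhibition beyond 50%, single wells judged on their own value; inconclusive = some, but no more than half, of replicates pass 50% inhibition; inactive = no replicate passes 50% inhibition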;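 also: signal counts dimethyl H3K9 product captured on neutravidin plate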
Fh CTSL1 inh – cathepsin L1 inhibition, PFM18AAP counter-screen; recombinant F. hepatica cathepsin L1, Z-Leu-Arg-MCA fluorescence; actives 0.49% (n = 300,000); AID 1906; inhibition, % at 5.96 µM;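 active = inhibition above the mean of all tested compounds plus 3 SD, set per screening campaign, cut at about 17% in these data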
p-CIP stab down – p/CIP protein destabilization; F442A p/CIP-EGFP cells, EGFP fluorescence, 16 h; decrease of EGFP signal, % at 10 µM; Q05BA5; actives 0.01% (n = 290,000);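 active = EGFP signal decrease of at least 30% at 10 µM or well 3 SD below plate mean, unless failing retest; inactive = the rest, including hits failing retest or dose response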
Hits are given with their value; . = inactive; ? = inconclusive; / = no result given. The list is not random: actives were taken first. Their share in the collection is about 2.4%.

SMILES | PP5 primary | H9c2 protect | T cruzi repl | GASC-1 inh | Fh CTSL1 inh | p-CIP stab down
Cc1ccc(S(=O)(=O)N2CCN(Cc3cc(=O)n4ccccc4n3)CC2)c(C)c1 | . | . | / | . | / | /
Cc1ccc(-c2cc(C(F)F)n3ncc(C(=O)N4CCCCC4c4cccnc4)c3n2)cc1 (stereo not drawn) | . | . | 62.7 | . | . | .
C=CCn1c(C)cc(C(=O)CSc2nnc(NCc3ccccc3)s2)c1C | 11.6 | . | . | / | . | .
Cc1ccc(S(=O)(=O)N(C)C)cc1NC(=O)COC(=O)Cc1cccs1 | . | . | . | . | . | /
CC(=O)NC(c1cc(Cl)c2cccnc2c1O)C(C)C (stereo not drawn) | . | . | / | . | / | /
Fc1ccc(C2c3cccn3CCN2C(=S)Nc2cccc(Br)c2)cc1 (stereo not drawn) | . | . | . | . | . | .
C#CCOCCOCCOCCNc1nc(N2CCN(C(=O)Cn3cc(CC(C)O)nn3)CC2)nc(N2CCN(C(=O)[C@H]([C@@H](C)CC)n3cc(CCCCN)nn3)CC2)n1 (stereo partly drawn) | / | . | / | / | / | /
CC1CCCC(C)N1S(=O)(=O)c1ccc(S(=O)(=O)NCCc2ccncc2)cc1 (stereo not drawn) | . | . | 57 | . | . | .
Cc1cccc(NC(=O)C2C3C=CC(C4CC34)C2C(=O)O)c1 (stereo not drawn) | . | . | . | . | . | .
CC1(C)CC2CC(C)(CN2S(=O)(=O)c2ccc(C(=O)Nc3ccc(S(=O)(=O)N4CCOCC4)cc3)cc2)C1 (stereo not drawn) | . | . | 55 | . | . | .
CCc1ccc(OCC(=O)OC(C)C(=O)Nc2ccc(Cl)cn2)cc1 (stereo not drawn) | . | . | / | . | / | /
COc1cc(/C=C/C(=O)Nc2ccc3nc4n(c(=O)c3c2)CCCC4)cc(OC)c1OC | . | 54 | . | . | . | .
COc1cc(C)c(CN2CCC(n3nccc3NC(=O)C3CC3)CC2)cc1C | . | . | . | . | . | .
O=C(N/N=C/c1cccc([N+](=O)[O-])c1O)C(O)(c1ccccc1)c1ccccc1 | . | 63 | . | . | . | .
CCOc1ccc2[nH]c(=O)c(CN(Cc3nnnn3Cc3ccco3)C3CCCCC3)cc2c1 | . | 58.6 | . | . | . | .
COc1ccc(Cl)cc1NC(=O)CN(C)C(=O)Cc1n[nH]c(=O)c2ccccc12 | . | 100 | . | . | . | /
COc1ccc(N=Cc2cc(Cc3ccccc3Cl)cc([N+](=O)[O-])c2O)cc1OC | . | 76.3 | . | . | . | .
CCc1onc(C)c1C(=O)Nc1ccc2c(c1)OCO2 | . | . | . | . | 18.7 | .
Cc1ccc(S(C)(=O)=O)cc1C(=O)OCC(=O)N1CCCC1=O | / | . | / | / | / | /
CCCn1c(NC(=O)c2ccc(Br)cc2)nc2ccccc21 | . | . | . | . | . | .
O=C(COC(=O)c1ccc[nH]c1=O)NC1CC1 | / | . | / | . | / | /
CCOc1ccc(NC(=O)CN(C)C(=O)Cc2n[nH]c(=O)c3ccccc23)cc1OCC | . | 59 | / | . | / | /
CC(=O)Nc1ccc(/C(C)=N/Nc2nc(Nc3ccccc3)nc(N3CCOCC3)n2)cc1 | . | . | 67.0 | . | . | .
CCc1ccc(N2CC(C(=O)Nc3ccc4c(c3)OCO4)CC2=O)cc1 (stereo not drawn) | . | . | / | . | / | /
CCOC(=O)CSc1nnc(CSc2nc3sc4c(c3c(=O)[nH]2)CCC4)n1C | . | 66 | . | . | . | .
SMILES | PP5 primary | H9c2 protect | T cruzi repl | GASC-1 inh | Fh CTSL1 inh | p-CIP stab down
Cc1oc2c(O)c(O)ccc2c(=O)c1-c1ccc(Cl)cc1 | . | 72.3 | . | . | . | .
C/C(CC1CC(COCCC(C)C)OC1=O)=N\NC(N)=S (stereo not drawn) | . | . | . | . | 21 | .
O=C(COC(=O)c1ccco1)NCCc1ccc(Cl)cc1 | . | . | / | . | / | /
Cc1ccc(S(=O)(=O)N2c3ccccc3-c3c(ssc3=S)C2(C)C)cc1 | . | . | 55 | . | . | .
CCCCNC(=O)C(CC)(ONc1ccccc1C(F)(F)F)c1ccccc1 (stereo not drawn) | . | . | / | . | / | /
CCc1cc2c(SCC(=O)O)ncnc2s1 | . | . | . | . | . | .
Cc1ccc2nc(-c3ccsc3)c(NC3CCCC3)n2c1 | . | . | . | . | . | .
Oc1c(/C=C/C=C/C=Nc2ccccc2)sc(=S)n1Cc1ccccc1 | . | . | . | . | . | .
